Active and inactive are the calls of the source. No cut-off for these calls is given here.
Legend:
Mus musculus [1] = test: Anticonvulsant activity in ip dosed CF1 albino mouse assessed as protection against 32 mA current-induced seizure by 6Hz psychomotor seizure test; format: functional
Method in brief: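 In the 6 Hz psychomotor seizure test, male CF no. 1 albino mice (18-25 g) received the compound ip in 0.5% methylcellulose. Stimulation was at 32 or 44 mA. Doses were varied to give 3-4 points between 0% and 100% protection, and ED50 with 95% confidence interval came from probit analysis.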

Mus musculus [2] = test: Anticonvulsant activity in CF1 albino mouse assessed as protection against scMet-induced seizures at 30 mg/kg, ip after 4 hrs; format: functional, organism-based; set-up: dose 30 mg/kg
Method in brief: (§1)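 Adult male CF no. 1 albino mice (18-25 g) dosed intraperitoneally with compound suspended in 0.5% methylcellulose (0.01 mL/g). Convulsant challenge given subcutaneously as a 0.85% pentylenetetrazol solution in 0.9% saline. Read-out is animals protected over animals tested, with neurotoxicity scored in parallel.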

Mus musculus [3] = test: Anticonvulsant activity in CF1 albino mouse assessed as protection against scMet-induced seizures at 300 mg/kg, ip after 0.5 hrs; format: functional, organism-based; set-up: dose 300 mg/kg; method in brief: as §1
Mus musculus [4] = test: Anticonvulsant activity in CF1 albino mouse assessed as protection against scMet-induced seizures at 100 mg/kg, ip after 4 hrs; format: functional, organism-based; set-up: dose 100 mg/kg; method in brief: as §1
Rattus norvegicus [5] = test: Anticonvulsant activity in albino Sprague-Dawley rat assessed as protection against maximal electroshock-induced seizures at 50 mg/kg, po after 1 hr; format: functional
Method in brief: (§2)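 Adult male Sprague-Dawley albino rats (100-150 g) dosed orally with compound suspended in 0.5% methylcellulose (0.04 mL per 10 g). Maximal electroshock challenge at the stated time. Protection is scored in 25% steps as the fraction of animals protected, with neurotoxicity recorded in parallel.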

Mus musculus [6] = test: Anticonvulsant activity in CF1 albino mouse assessed as protection against maximal electroshock-induced seizures at 30 mg/kg, ip after 4 hrs; format: functional, organism-based; set-up: dose 30 mg/kg
Method in brief: (§3)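 Adult male CF no. 1 albino mice (18-25 g). Test compound suspended in 0.5% methylcellulose and given intraperitoneally at 0.01 mL/g body weight. Maximal electroshock challenge at the stated time. Read-out is the number of animals protected over the number tested; neurotoxicity is scored in parallel.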

Rattus norvegicus [7] = test: Neurotoxicity in albino Sprague-Dawley rat at 50 mg/kg, po; format: toxicity, organism-based; set-up: dose 50 mg/kg, route oral; details: in vivo
Method in brief: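 Neurotoxicity was scored in male Sprague-Dawley albino rats (100-150 g) dosed orally with a suspension in 0.5% methylcellulose. The read-out was the fraction of animals showing neurotoxicity (minimal motor impairment).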

Rattus norvegicus [8] = test: Anticonvulsant activity in albino Sprague-Dawley rat assessed as protection against scMet-induced seizures at 50 mg/kg, po after 30 mins; format: functional
Method in brief: (§4)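 Male Sprague-Dawley albino rats (100-150 g) were given the compound orally as a suspension in 0.5% methylcellulose. Seizures were induced by subcutaneous pentylenetetrazol, dissolved in 0.9% saline as a 2.82% solution. The read-out was animals protected over animals tested.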

Mus musculus [9] = test: Neurotoxicity in CF1 albino mouse at 100 mg/kg, ip after 0.5 hrs; format: toxicity, organism-based; set-up: dose 100 mg/kg, route intraperitoneal; details: in vivo
Method in brief: (§5)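 Male CF no. 1 albino mice (18-25 g) received a single ip dose as a suspension in 0.5% methylcellulose. The read-out was the number of animals showing neurotoxicity (minimal motor impairment) over the number tested.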

Mus musculus [10] = test: Anticonvulsant activity in CF1 albino mouse assessed as protection against maximal electroshock-induced seizures at 100 mg/kg, ip after 4 hrs; format: functional, organism-based; set-up: dose 100 mg/kg; method in brief: as §3
Mus musculus [11] = test: Anticonvulsant activity in CF1 albino mouse assessed as protection against scMet-induced seizures at 300 mg/kg, ip after 4 hrs; format: functional, organism-based; set-up: dose 300 mg/kg; method in brief: as §1
Rattus norvegicus [12] = test: Anticonvulsant activity in albino Sprague-Dawley rat assessed as protection against maximal electroshock-induced seizures at 50 mg/kg, po after 30 mins; format: functional; method in brief: as §2
Rattus norvegicus [13] = test: Anticonvulsant activity in albino Sprague-Dawley rat assessed as protection against maximal electroshock-induced seizures at 50 mg/kg, po after 15 mins; format: functional; method in brief: as §2
Rattus norvegicus [14] = test: Anticonvulsant activity in albino Sprague-Dawley rat assessed as protection against scMet-induced seizures at 50 mg/kg, po after 15 mins; format: functional; method in brief: as §4
Mus musculus [15] = test: Neurotoxicity in CF1 albino mouse at 300 mg/kg, ip after 4 hrs; format: toxicity, organism-based; set-up: dose 300 mg/kg, route intraperitoneal; details: in vivo; method in brief: as §5
Mus musculus [16] = test: Anticonvulsant activity in CF1 albino mouse assessed as protection against maximal electroshock-induced seizures at 300 mg/kg, ip after 0.5 hrs; format: functional, organism-based; set-up: dose 300 mg/kg; method in brief: as §3
Mus musculus [17] = test: Anticonvulsant activity in CF1 albino mouse assessed as protection against maximal electroshock-induced seizures at 100 mg/kg, ip after 0.5 hrs; format: functional, organism-based; set-up: dose 100 mg/kg; method in brief: as §3
Mus musculus [18] = test: Anticonvulsant activity in CF1 albino mouse assessed as protection against scMet-induced seizures at 100 mg/kg, ip after 0.5 hrs; format: functional, organism-based; set-up: dose 100 mg/kg; method in brief: as §1
Rattus norvegicus [19] = test: Anticonvulsant activity in albino Sprague-Dawley rat assessed as protection against maximal electroshock-induced seizures at 50 mg/kg, po after 2 hrs; format: functional; method in brief: as §2
Mus musculus [20] = test: Neurotoxicity in CF1 albino mouse at 30 mg/kg, ip after 4 hrs; format: toxicity, organism-based; set-up: dose 30 mg/kg, route intraperitoneal; details: in vivo; method in brief: as §5
Mus musculus [21] = test: Neurotoxicity in CF1 albino mouse at 30 mg/kg, ip after 0.5 hrs; format: toxicity, organism-based; set-up: dose 30 mg/kg, route intraperitoneal; details: in vivo; method in brief: as §5
Rattus norvegicus [22] = test: Anticonvulsant activity in albino Sprague-Dawley rat assessed as protection against scMet-induced seizures at 50 mg/kg, po after 1 hr; format: functional; method in brief: as §4
Rattus norvegicus [23] = test: Anticonvulsant activity in albino Sprague-Dawley rat assessed as protection against scMet-induced seizures at 50 mg/kg, po after 2 hrs; format: functional; method in brief: as §4
Mus musculus [24] = test: Anticonvulsant activity in CF1 albino mouse assessed as protection against maximal electroshock-induced seizures at 30 mg/kg, ip after 0.5 hrs; format: functional, organism-based; set-up: dose 30 mg/kg; method in brief: as §3
Mus musculus [25] = test: Neurotoxicity in CF1 albino mouse at 100 mg/kg, ip after 4 hrs; format: toxicity, organism-based; set-up: dose 100 mg/kg, route intraperitoneal; details: in vivo; method in brief: as §5
Mus musculus [26] = test: Anticonvulsant activity in CF1 albino mouse assessed as protection against maximal electroshock-induced seizures at 300 mg/kg, ip after 4 hrs; format: functional, organism-based; set-up: dose 300 mg/kg; method in brief: as §3
Rattus norvegicus [27] = test: Anticonvulsant activity in albino Sprague-Dawley rat assessed as protection against maximal electroshock-induced seizures at 50 mg/kg, po after 4 hrs; format: functional, organism-based; set-up: dose 50 mg/kg; method in brief: as §2
Rattus norvegicus [28] = test: Anticonvulsant activity in albino Sprague-Dawley rat assessed as protection against scMet-induced seizures at 50 mg/kg, po after 4 hrs; format: functional; method in brief: as §4
Mus musculus [29] = test: Anticonvulsant activity in CF1 albino mouse assessed as protection against scMet-induced seizures at 30 mg/kg, ip after 0.5 hrs; format: functional, organism-based; set-up: dose 30 mg/kg; method in brief: as §1
Mus musculus [30] = test: Neurotoxicity in CF1 albino mouse at 300 mg/kg, ip after 0.5 hrs; format: toxicity, organism-based; set-up: dose 300 mg/kg, route intraperitoneal; details: in vivo; method in brief: as §5
Mus musculus [31] = test: Anticonvulsant activity in CF1 albino mouse assessed as protection against maximal electroshock-induced seizures at 150 mg/kg, ip after 0.5 hrs; format: functional, organism-based; set-up: dose 150 mg/kg; method in brief: as §3
Mus musculus [32] = test: Anticonvulsant activity in CF1 albino mouse assessed as protection against maximal electroshock-induced seizures at 60 mg/kg, ip; format: functional, organism-based; set-up: dose 60 mg/kg; method in brief: as §3
Mus musculus [33] = organism: Mus musculus; test: Protective index, ratio of TD50 for CF1 albino mouse to ED50 for scMet-induced CF1 albino seizure mouse model; format: functional
Method in brief: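 Ratio of TD50 to ED50 (MES or scMet) in male CF no. 1 mice (18-25 g) given ip doses in 0.5% methylcellulose. TD50 comes from minimal motor impairment: the dose was varied until four points lay between no impairment and all animals impaired. Both TD50 and ED50 were derived by probit analysis with 95% confidence intervals.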

Mus musculus [34] = test: Anticonvulsant activity in ip dosed CF1 albino mouse assessed as protection against scMet-induced seizures; format: functional
Method in brief: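 Adult male CF no. 1 albino mice (18-25 g) dosed ip with compound suspended in 0.5% methylcellulose (0.01 mL/g body weight). Seizures were induced by subcutaneous pentylenetetrazol, given as a 0.85% solution in 0.9% saline. ED50 was found by varying the dose to give 3-4 points between 0% and 100% protection, then probit analysis with 95% confidence intervals.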

Mus musculus [35] = test: Anticonvulsant activity in CF1 albino mouse assessed as protection against maximal electroshock-induced seizures at 400 mg/kg, ip; format: functional, organism-based; set-up: dose 400 mg/kg; method in brief: as §3

Structure (SMILES) | Activity (Mus musculus [2]) | Activity (Mus musculus [3]) | Activity (Mus musculus [4]) | Activity (Rattus norvegicus [5]) | Activity (Mus musculus [6]) | Activity (Rattus norvegicus [7]) | Activity (Rattus norvegicus [8]) | Activity (Mus musculus [9]) | Activity (Mus musculus [10]) | Activity (Mus musculus [11]) | Activity (Rattus norvegicus [12]) | Activity (Rattus norvegicus [13]) | Activity (Rattus norvegicus [14]) | Activity (Mus musculus [15]) | Activity (Mus musculus [16]) | Activity (Mus musculus [17]) | Activity (Mus musculus [18]) | Activity (Rattus norvegicus [19]) | Activity (Mus musculus [20]) | Activity (Mus musculus [21]) | further results
CC[C@H](C(N)=O)N1CCCC1=O |  |  |  |  |  |  |  |  |  |  |  |  |  |  |  |  |  |  |  |  | ED50 (Mus musculus [1]): 19 mg/kg
CC1(C)C(C)(C)C1(C)C(=O)O | Non-toxic | Non-toxic | Non-toxic | inactive | Non-toxic | Not Active | inactive | Non-toxic | Non-toxic | Non-toxic | inactive | inactive | inactive | Non-toxic | Toxic | Non-toxic | Non-toxic | inactive | Non-toxic | Non-toxic | Activity (Rattus norvegicus [22]): inactive; Activity (Rattus norvegicus [23]): inactive; Activity (Mus musculus [24]): Non-toxic; Activity (Mus musculus [25]): Non-toxic; Activity (Mus musculus [26]): Non-toxic; Activity (Rattus norvegicus [27]): inactive; Activity (Rattus norvegicus [28]): 25%; Activity (Mus musculus [29]): Non-toxic
CC1(C)C(C)(C)C1(C)C(N)=O | Non-toxic | Toxic | Non-toxic | inactive | Non-toxic | Not Active | inactive | Non-toxic | Non-toxic | Non-toxic | inactive | inactive | inactive | Non-toxic | Toxic | Non-toxic | Non-toxic | inactive | Non-toxic | Non-toxic | Activity (Mus musculus [30]): Toxic; Activity (Rattus norvegicus [22]): 25%; Activity (Rattus norvegicus [23]): 25%; Activity (Mus musculus [24]): Non-toxic; Activity (Mus musculus [25]): Non-toxic; Activity (Mus musculus [26]): Non-toxic; Activity (Rattus norvegicus [27]): inactive; Activity (Rattus norvegicus [28]): inactive; Activity (Mus musculus [29]): Non-toxic
CCCC(F)(CCC)C(N)=O |  |  |  |  |  |  |  |  |  |  |  |  |  |  |  |  |  |  |  |  | Activity (Mus musculus [31]): inactive; Activity (Mus musculus [32]): inactive; PI (Mus musculus [33]): 3.8; ED50 (Mus musculus [34]): 23 mg/kg; Activity (Mus musculus [35]): Active

— ChEMBL document CHEMBL1153988 (J Med Chem, 2009)
